How the values were obtained:
[1] = system: K562; assay: Compound was tested for its effect on ADP ribonucleotide levels of K562 cell at 50 uM concentration; assay type: functional, Homo sapiens
Outline: (§1)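 K562 cells (1×10^7) were treated with saline or agent for 2 h at 37 °C, harvested by centrifugation and washed with cold saline. They were extracted with cold 10% trichloroacetic acid, neutralized with 0.5 M tri-n-octylamine in freon, and analyzed by HPLC. Levels are in nmol/g and expressed as % of saline control. Significance was set at p < 0.05.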

[2] = system: K562; assay: Formation of NAD analogue by compound at 100 uM concentration against human myelogenous leukemia K562; assay type: functional
Outline: (§2)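 K562 cells (1×10^7/10 mL) were labeled with 185 nM [2,8-3H]adenosine for 1 h at 37 °C, then given saline or analogue for 2 h. Cells were pelleted, washed with PBS and extracted in cold 10% trichloroacetic acid. Extracts were neutralized with 0.5 M tri-n-octylamine in freon and run on SAX HPLC with ammonium phosphate buffer. Results are pmol NAD analogue per 10^9 cells.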

[3] = system: K562; assay: Compound was tested for its effect on GDP ribonucleotide levels of K562 cell at 100 uM concentration; assay type: functional, Homo sapiens; outline: as §1
[4] = system: Mus musculus; assay: Average weight change of mice from onset to termination of drug treatment at 400 mg/kg dose; assay type: functional
Outline: (§3)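 Female BD2F1 mice (8 weeks, 20–22 g), eight per group, injected ip with 10^5 L1210 cells on day 0. From 24 h later, drug in 0.9% NaCl was given ip once daily for 9 days. Body weight change was averaged from onset to termination of treatment. Early deaths from toxicity were recorded.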

[5] = system: K562; assay: Compound was tested for its effect on UMP ribonucleotide levels of K562 cell at 100 uM concentration; assay type: functional, Homo sapiens; outline: as §1
[6] = system: HL-60; assay: (§4) Inhibitory concentration range against human HL-60 cell line; assay type: functional, cell-based
Outline: (§5)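 Antiproliferative assay scoring [125I]-5-iodo-2'-deoxyuridine incorporation into DNA after 72 h drug–cell contact. Run on normal human bone marrow from five donors and in three assays on HL-60. Ratio is antilog(mean log IC50 or IC90) on bone marrow over the same on HL-60. Range limits are antilog(mean log IC50 ± 2SD).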

[7] = system: K562; assay: Inhibitory concentration against K562 human myelogenous leukemia cell line; assay type: functional, cell-based
Outline: (§6)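 Cells in log phase plated with a range of drug concentrations (B16 5×10^3 cells/well; P388, L1210, LLC 10^4 cells/well; HL-60, K562, LoVo 2.5×10^5 cells/well). Growth read by modified MTT after 72 h drug contact at 37 °C. IC50 taken as the concentration reducing optical absorption by 50%, from Chou regression analysis. Maximum concentration tested 200 μM.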

[8] = system: K562; assay: Compound was tested for its effect on NAD ribonucleotide levels of K562 cell at 50 uM concentration; assay type: functional, Homo sapiens; outline: as §1
[9] = system: K562; assay: Compound was tested for its effect on ATP ribonucleotide levels of K562 cell at 100 uM concentration; assay type: functional, Homo sapiens; outline: as §1
[10] = system: K562; assay: Compound was tested for its effect on GMP ribonucleotide levels of K562 cell at 100 uM concentration; assay type: functional, Homo sapiens; outline: as §1
[11] = system: K562; assay: Formation of NAD analogue by compound at 50 uM concentration against human myelogenous leukemia K562; assay type: functional; outline: as §2
[12] = system: K562; assay: Compound was tested for its effect on ADP ribonucleotide levels of K562 cell at 100 uM concentration; assay type: functional, Homo sapiens; outline: as §1
[13] = system: K562; assay: Compound was tested for its effect on UDP ribonucleotide levels of K562 cell at 100 uM concentration; assay type: functional, Homo sapiens; outline: as §1
[14] = system: K562; assay: Compound was tested for its effect on CTP ribonucleotide levels of K562 cell at 100 uM concentration; assay type: functional, Homo sapiens; outline: as §1
[15] = system: Mus musculus; assay: Compound was tested for ratio of survival time of treated to control mice x100 at 25 mg/kg dose; assay type: functional
Outline: (§7)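 Female BD2F1 mice (8 weeks old, 20–22 g), eight per group, injected ip with 10^5 L1210 leukemia cells on day 0. Starting 24 h later, drug dissolved in 0.9% NaCl given ip once daily for 9 consecutive days. % T/C = survival time of treated/control mice × 100. Body weight change tracked from start to end of treatment.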

[16] = system: K562; assay: Compound was tested for its effect on UDP ribonucleotide levels of K562 cell at 50 uM concentration; assay type: functional, Homo sapiens; outline: as §1
[17] = system: P388; assay: Inhibitory concentration against P388 murine lymphocytic leukemia cell lines; assay type: functional, cell-based; details: Mus musculus; outline: as §6
[18] = system: K562; assay: Compound was tested for its effect on UTP ribonucleotide levels of K562 cell at 50 uM concentration; assay type: functional, Homo sapiens; outline: as §1
[19] = system: K562; assay: Compound was tested for its effect on AMP ribonucleotide levels of K562 cell at 100 uM concentration; assay type: functional, Homo sapiens; outline: as §1
[20] = system: HL-60; assay: as §4; assay type: functional; outline: as §5
[21] = system: K562; assay: Compound was tested for its effect on IMP ribonucleotide levels of K562 cell at 50 uM concentration; assay type: functional, Homo sapiens; outline: as §1
[22] = species: Homo sapiens; assay: (§8) Inhibitory concentration range against human bone marrow; assay type: functional; outline: as §5
[23] = system: K562; assay: Compound was tested for its effect on GTP ribonucleotide levels of K562 cell at 50 uM concentration; assay type: functional, Homo sapiens; outline: as §1
[24] = system: Mus musculus; assay: Compound was tested for ratio of survival time of treated to control mice x100 at 400 mg/kg dose; assay type: functional; outline: as §7
[25] = system: Lewis lung carcinoma cell line; assay: Inhibitory concentration against LLC Lewis lung carcinoma; assay type: functional, cell-based; details: Mus musculus; outline: as §6
[26] = system: L1210; assay: Inhibitory concentration against L1210 murine lymphocytic leukemia; assay type: functional, cell-based; details: Mus musculus; outline: as §6
[27] = system: K562; assay: Compound was tested for its effect on CTP ribonucleotide levels of K562 cell at 50 uM concentration; assay type: functional, Homo sapiens; outline: as §1
[28] = system: K562; assay: Compound was tested for its effect on CDP ribonucleotide levels of K562 cell at 100 uM concentration; assay type: functional, Homo sapiens; outline: as §1
[29] = system: K562; assay: Compound was tested for its effect on UMP ribonucleotide levels of K562 cell at 50 uM concentration; assay type: functional, Homo sapiens; outline: as §1
[30] = species: Homo sapiens; assay: as §8; assay type: functional, organism-based; outline: as §5
[31] = IC90 ratio against bone marrow samples to HL-60; assay type: functional; outline: as §5
[32] = system: K562; assay: Compound was tested for its effect on IMPDH activity against K562 cells at 50 uM concentration; assay type: functional, Homo sapiens
Outline: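 Log-phase K562 cells (1×10^6/mL) were exposed to saline or agent for 2 h at 37 °C, washed and lysed (Tris-HCl pH 7.4, NaCl, MgCl2, 0.5% NP-40, aprotinin). The cleared supernatant was incubated 30 min at 37 °C with 286 μM [2,8-3H]IMP and 1 mM NAD. Tritium release was counted by scintillation. Activity is nmol XMP/h/mg protein, also given as % of control.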

[33] = system: K562; assay: Compound was tested for its effect on GTP ribonucleotide levels of K562 cell at 100 uM concentration; assay type: functional, Homo sapiens; outline: as §1
[34] = system: K562; assay: Compound was tested for its effect on AMP ribonucleotide levels of K562 cell at 50 uM concentration; assay type: functional, Homo sapiens; outline: as §1
[35] = system: K562; assay: Compound was tested for its effect on IMP ribonucleotide levels of K562 cell at 100 uM concentration; assay type: functional, Homo sapiens; outline: as §1
[36] = system: K562; assay: Compound was tested for its effect on ATP ribonucleotide levels of K562 cell at 50 uM concentration; assay type: functional, Homo sapiens; outline: as §1
[37] = system: HL-60; assay: Inhibitory concentration against HL-60 human promyelocytic leukemia; assay type: functional, cell-based; outline: as §6
[38] = Ratio of IC50 against HL-60; assay type: functional; outline: as §5
[39] = system: K562; assay: compound was tested for its effect on IMPDH activity against K562 cells at 50 uM concentration; assay type: functional, Homo sapiens
Outline: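 K562 cells (1×10^6/mL, log phase) exposed 2 h at 37 °C to 10, 50 or 100 μM drug, or to saline. Cells washed and lysed in Tris-HCl pH 7.4/NaCl/MgCl2/NP-40/aprotinin, and the 13000g supernatant used as enzyme. Enzyme incubated 30 min at 37 °C with 286 μM [2,8-3H]IMP and 1 mM NAD. Tritium release counted; activity in nmol XMP/h/mg protein, as % of saline control.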

[40] = system: K562; assay: Compound was tested for its effect on NAD ribonucleotide levels of K562 cell at 100 uM concentration; assay type: functional, Homo sapiens; outline: as §1
[41] = system: LoVo; assay: Inhibitory concentration against LoVo human colon adenocarcinoma cell lines; assay type: functional, cell-based; outline: as §6
[42] = system: K562; assay: Compound was tested for its effect on UTP ribonucleotide levels of K562 cell at 100 uM concentration; assay type: functional, Homo sapiens; outline: as §1
[43] = system: K562; assay: Compound was tested for its effect on GMP ribonucleotide levels of K562 cell at 50 uM concentration; assay type: functional, Homo sapiens; outline: as §1
[44] = system: K562; assay: Compound was tested for its effect on CDP ribonucleotide levels of K562 cell at 50 uM concentration; assay type: functional, Homo sapiens; outline: as §1
[45] = system: K562; assay: Compound was tested for its effect on GDP ribonucleotide levels of K562 cell at 50u; assay type: functional, Homo sapiens; outline: as §1
[46] = system: Mus musculus; assay: Average weight change of mice from onset to termination of drug treatment at 25 mg/kg dose; assay type: functional; outline: as §3
[47] = IC50 ratio against bone marrow samples to HL-60; assay type: functional; outline: as §5
[48] = system: HL-60; assay: Inhibitory concentration against HL-60 human promyelocytic leukemia cell lines; inactive until a maximum tested concentration of 200 uM; assay type: functional, cell-based; outline: as §6
[49] = system: Lewis lung carcinoma cell line; assay: Inhibitory concentration against LLC Lewis lung carcinoma cell lines; Inactive until a maximum tested concentration of 200 uM; assay type: functional, cell-based, Mus musculus; outline: as §6
[50] = system: B16; assay: Inhibitory concentration against B16 melanoma cell lines; Inactive until a maximum tested concentration of 200 uM; assay type: functional, cell-based, Mus musculus; outline: as §6
[51] = system: L1210; assay: Inhibitory concentration against L1210 murine lymphocytic leukemia cell lines; inactive until a maximum tested concentration of 200 uM; assay type: functional, cell-based, Mus musculus; outline: as §6
[52] = system: P388; assay: Inhibitory concentration against P388 murine lymphocytic leukemia cell lines; Inactive until a maximum tested concentration of 200 uM; assay type: functional, cell-based, Mus musculus; outline: as §6
[53] = system: K562; assay: Inhibitory concentration determined against K562 human myelogenous leukemia cell lines; inactive until a maximum tested concentration of 200 uM; assay type: functional, cell-based; outline: as §6
[54] = system: LoVo; assay: Inhibitory concentration against LoVo human colon adenocarcinoma cell lines; Inactive until a maximum tested concentration of 200 uM; assay type: functional, cell-based; outline: as §6

For `NC(=O)c1csc([C@@H]2O[C@H](CO)[C@@H](O)[C@H]2O)n1` [TIAZOFURIN], the Control [1] was 103%, the Formation [2] was 310 pmol/10^9 cells and the Control [3] was 63%. The Change [4] was -13.1%, the Control [5] was 96% and the IC50 [6] was 2.5 µM. The IC50 [7] was 4.5 µM, the Control [8] was 98% and the Control [9] was 91%. The Control [10] was 55%, the Formation [11] was 186 pmol/10^9 cells and the Control [12] was 99%. It also gave a Control [13] of 116%, a Control [14] of 32% and a T/C [15] of 177%. For the same molecule, the Control [16] was 120%, the IC50 [17] was 2.2 µM and the Control [18] was 115%. The Control [19] was 103%, the IC90 [20] was 7.6 µM and the Control [21] was 544%. It also gave an IC90 [22] greater than 128 µM, a Control [23] of 64% and a T/C [24] of 260%. The IC50 [25] was 1.5 µM, the IC50 [26] was 7.4 µM and the Control [27] was 92%. For the same molecule, the Control [28] was 85%, the Control [29] was 113% and the IC50 [30] was 10.4 µM. For the same molecule, the Ratio [31] was greater than 6, the Activity [32] was 1.82 and the Control [33] was 54%. It also gave a Control [34] of 100%, a Control [35] of 578% and a Control [36] of 101%. The IC50 [37] was 8.7 µM, the Ratio [38] was 1.9 and the Control [39] was 37%. The Control [40] was 84%, the IC50 [41] was greater than 128 µM and the Control [42] was 90%. For the same molecule, the Control [43] was 62%, the Control [44] was 104% and the Control [45] was 82%. The Change [46] was -4.3% and the Ratio [47] was 7.3.
For `NC(=O)c1coc([C@@H]2O[C@H](CO)[C@@H](O)[C@H]2O)c1`, the IC50 [48] was “Not Active”, the Formation [2] was 124 pmol/10^9 cells and the Formation [11] was 49.4 pmol/10^9 cells. For the same molecule, the IC50 [49] was “Not Active”, the IC50 [50] was “Not Active” and the IC50 [51] was “Not Active”. The IC50 [52] was “Not Active”, the IC50 [53] was “Not Active” and the IC50 [54] was “Not Active”.

— ChEMBL document CHEMBL1128731, “Furanfurin and thiophenfurin: two novel tiazofurin analogues. Synthesis, structure, antitumor activity, and interactions with inosine monophosphate dehydrogenase” (J Med Chem, 1995)
